Columns and labels:
Calf thymus DNA [1] = assay: Binding affinity to calf thymus DNA assessed as inhibition of DNA-dependent Escherichia coli RNA polymerase activity by measuring [14C]ATP incorporation at 2.5 uM by liquid scintillation spectrometer analysis; format: nucleic-acid assay; details: Bos taurus
Procedure, shortened: (§1)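 0.125 mL mix: Tris-HCl pH 8.0 5 μmol, MgCl2 1.25 μmol, β-mercaptoethanol 1.25 μmol, CTP/UTP/GTP 0.019 μmol each, [8-14C]ATP 0.019 μmol, calf thymus DNA 3.65 μg. Compound in 5 μL MeOH (MeOH-only controls) added before the E. coli enzyme. Incubated 10 min at 37. Acid-insoluble label collected by filter-disk method and scintillation counted. Triplicates.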

Calf thymus DNA [2] = assay: Binding affinity to calf thymus DNA assessed as inhibition of DNA-dependent Escherichia coli RNA polymerase activity by measuring [14C]ATP incorporation at 10 uM by liquid scintillation spectrometer analysis; format: nucleic-acid assay; details: Bos taurus; procedure, shortened: as §1
Calf thymus DNA [3] = assay: Binding affinity to calf thymus DNA assessed as inhibition of DNA-dependent Escherichia coli RNA polymerase activity by measuring [14C]ATP incorporation at 0.1 mM by liquid scintillation spectrometer analysis; format: nucleic-acid assay; details: Bos taurus; procedure, shortened: as §1
Calf thymus DNA [4] = assay: Binding affinity to calf thymus DNA assessed as inhibition of DNA-dependent Escherichia coli RNA polymerase activity by measuring [14C]ATP incorporation at 50 uM by liquid scintillation spectrometer analysis; format: nucleic-acid assay; details: Bos taurus; procedure, shortened: as §1
Calf thymus DNA [5] = assay: Binding affinity to calf thymus DNA assessed as inhibition of DNA-dependent Escherichia coli RNA polymerase activity by measuring [14C]ATP incorporation at 7.5 uM by liquid scintillation spectrometer analysis; format: nucleic-acid assay; details: Bos taurus; procedure, shortened: as §1
Calf thymus DNA [6] = assay: Binding affinity to calf thymus DNA assessed as change in melting temperature at 10 uM by spectrophotometer analysis; format: nucleic-acid assay; details: Bos taurus
Procedure, shortened: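 Drug at 1×10^-5 M with 15 μg/mL calf thymus DNA in 5 mM phosphate buffer, pH 7.4. Absorbance followed at 260 nm while temperature rose at 1.0 °C/min to give the melting temperature.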

Calf thymus DNA [7] = assay: Binding affinity to calf thymus DNA assessed as inhibition of DNA-dependent Escherichia coli RNA polymerase activity by measuring [14C]ATP incorporation by liquid scintillation spectrometer analysis; format: nucleic-acid assay; details: for inhibition: Bos taurus; for IC50: read-out: I50; procedure, shortened: as §1
Calf thymus DNA [8] = assay: Binding affinity to calf thymus DNA assessed as inhibition of DNA-dependent Escherichia coli RNA polymerase activity by measuring [14C]ATP incorporation at 5 uM by liquid scintillation spectrometer analysis; format: nucleic-acid assay; details: Bos taurus; procedure, shortened: as §1
P388 [9] = assay: Antitumor activity against mouse P388 cells assessed as mean animal survival time at 25 mg/kg administered qd for 1 to 9 days relative to control; format: functional
Procedure, shortened: (§2)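 P-388 leukemia survival test. The value is T/C: mean or median survival time of treated animals divided by that of control animals, expressed as a percentage. A compound counts as active if it gives reproducible T/C values of 125% or more.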

[10] = Retardation factor of the compound using n-BuOH-AcOH-H2O at ratio of 3:1:2 as solvent system by silica gel based chromatography; format: physicochemical
P388 [11] = assay: Antitumor activity against mouse P388 cells assessed as mean animal survival time at 6.25 mg/kg administered qd for 1 to 9 days relative to control; format: functional; procedure, shortened: as §2
P388 [12] = assay: Antitumor activity against mouse P388 cells assessed as mean animal survival time at 12.5 mg/kg administered qd for 1 to 9 days relative to control; format: functional; procedure, shortened: as §2
P388 [13] = assay: Antitumor activity against mouse P388 cells assessed as mean animal survival time at 100 mg/kg administered qd for 1 to 9 days relative to control; format: functional; procedure, shortened: as §2
P388 [14] = assay: Antitumor activity against mouse P388 cells assessed as mean animal survival time at 400 mg/kg administered qd for 1 to 9 days relative to control; format: functional; procedure, shortened: as §2

Cc1cc(NCCCCCCCCNc2cc(C)nc3cc(N)ccc23)c2ccc(N)cc2n1
inhibition (Calf thymus DNA [1]): 0%
inhibition (Calf thymus DNA [2]): 95%
inhibition (Calf thymus DNA [3]): 97%
inhibition (Calf thymus DNA [4]): 95%
inhibition (Calf thymus DNA [5]): 91%
ΔTm (Calf thymus DNA [6]): 18.5 °C
inhibition (Calf thymus DNA [7]): Dose-dependent effect
inhibition (Calf thymus DNA [8]): 38%

CC(=O)O.Cc1cc(NCCCCNCCCNc2cc(C)nc3cc(N)ccc23)c2ccc(N)cc2n1
T/C (P388 [9]): 165%

Cc1cc(NCCCCCCCNc2cc(C)nc3cc(N)ccc23)c2ccc(N)cc2n1.Cl
Rf [10]: 0.63
IC50 (Calf thymus DNA [7]): 6 µM

CC(=O)O.Cc1cc(NCCCCCCNc2cc(C)nc3cc(N)ccc23)c2ccc(N)cc2n1
T/C (P388 [9]): 158%

Cc1cc(NCCCCCCNc2cc(C)nc3cc(N)ccc23)c2ccc(N)cc2n1
inhibition (Calf thymus DNA [1]): 0%
inhibition (Calf thymus DNA [2]): 91%
inhibition (Calf thymus DNA [3]): 97%
inhibition (Calf thymus DNA [4]): 93%
inhibition (Calf thymus DNA [5]): 50%
ΔTm (Calf thymus DNA [6]): 19 °C
inhibition (Calf thymus DNA [7]): Dose-dependent effect
inhibition (Calf thymus DNA [8]): 29%

CC(=O)O.Cc1cc(NCCCCCCCCNc2cc(C)nc3cc(N)ccc23)c2ccc(N)cc2n1
T/C (P388 [11]): 134%

CC(=O)O.Cc1cc(NCCCCCCCNc2cc(C)nc3cc(N)ccc23)c2ccc(N)cc2n1
T/C (P388 [11]): 196%

Cc1cc(NCCCCCCCNc2cc(C)nc3cc(N)ccc23)c2ccc(N)cc2n1
inhibition (Calf thymus DNA [1]): 0%
inhibition (Calf thymus DNA [2]): 63%
inhibition (Calf thymus DNA [3]): 98%
inhibition (Calf thymus DNA [4]): 98%
inhibition (Calf thymus DNA [5]): 24%
ΔTm (Calf thymus DNA [6]): 17 °C
inhibition (Calf thymus DNA [7]): Dose-dependent effect
inhibition (Calf thymus DNA [8]): 0%

Cc1cc(NCCCNCCCNc2cc(C)nc3cc([N+](=O)[O-])ccc23)c2ccc([N+](=O)[O-])cc2n1.Cl
Rf [10]: 0.69
T/C (P388 [9]): 150%

Cc1cc(NCCCNCCCNc2cc(C)nc3cc(N)ccc23)c2ccc(N)cc2n1
inhibition (Calf thymus DNA [1]): 0%
inhibition (Calf thymus DNA [2]): 96%
inhibition (Calf thymus DNA [3]): 94%
inhibition (Calf thymus DNA [4]): 98%
inhibition (Calf thymus DNA [5]): 31%
ΔTm (Calf thymus DNA [6]): 22.5 °C
inhibition (Calf thymus DNA [7]): Dose-dependent effect
inhibition (Calf thymus DNA [8]): 9%

Cc1cc(NCCCCCCCCNc2cc(C)nc3cc(N)ccc23)c2ccc(N)cc2n1.Cl
Rf [10]: 0.7
IC50 (Calf thymus DNA [7]): 6 µM

Cc1cc(NCCCCCCCCNc2cc(C)nc3cc([N+](=O)[O-])ccc23)c2ccc([N+](=O)[O-])cc2n1.Cl
Rf [10]: 0.8
T/C (P388 [12]): 110%

Cc1cc(NCCCCCCNc2cc(C)nc3cc([N+](=O)[O-])ccc23)c2ccc([N+](=O)[O-])cc2n1.Cl
Rf [10]: 0.77
T/C (P388 [13]): 99%

Cc1cc(NCCCCNCCCNc2cc(C)nc3cc(N)ccc23)c2ccc(N)cc2n1.Cl
Rf [10]: 0.5
IC50 (Calf thymus DNA [7]): 6 µM

Cc1cc(NCCCCNCCCNc2cc(C)nc3cc(N)ccc23)c2ccc(N)cc2n1
inhibition (Calf thymus DNA [1]): 0%
inhibition (Calf thymus DNA [2]): 95%
inhibition (Calf thymus DNA [3]): 92%
inhibition (Calf thymus DNA [4]): 94%
inhibition (Calf thymus DNA [5]): 38%
ΔTm (Calf thymus DNA [6]): 19.5 °C
inhibition (Calf thymus DNA [7]): Dose-dependent effect
inhibition (Calf thymus DNA [8]): 17%

Cc1cc(NCCCCCCNc2cc(C)nc3cc(N)ccc23)c2ccc(N)cc2n1.Cl
Rf [10]: 0.6
IC50 (Calf thymus DNA [7]): 6 µM

CC(=O)O.Cc1cc(NCCCNCCCNc2cc(C)nc3cc(N)ccc23)c2ccc(N)cc2n1
T/C (P388 [12]): 150%

Cc1cc(NCCCCNCCCNc2cc(C)nc3cc([N+](=O)[O-])ccc23)c2ccc([N+](=O)[O-])cc2n1.Cl
Rf [10]: 0.73
T/C (P388 [12]): 150%

Cc1cc(NCCCNCCCNc2cc(C)nc3cc(N)ccc23)c2ccc(N)cc2n1.Cl
Rf [10]: 0.57
IC50 (Calf thymus DNA [7]): 6 µM

Cc1cc(NCCCCCCCNc2cc(C)nc3cc([N+](=O)[O-])ccc23)c2ccc([N+](=O)[O-])cc2n1.Cl
Rf [10]: 0.79
T/C (P388 [12]): 149%

Cc1cc(NCCCCCCNc2cc(C)nc3ccc(N)cc23)c2cc(N)ccc2n1.Cl
ΔTm (Calf thymus DNA [6]): 18 °C
T/C (P388 [14]): 254%

From ChEMBL document CHEMBL3272200, “Synthsis and antitumor properties of bis(quinaldine) derivatives” (J Med Chem, 1977)
